Results: paper PMC10938134 (International Journal for Parasitology: Drugs and Drug …, 2024)
Each block holds one compound with its values, some of them ahead of it.

How the values were obtained:
[1] = tested on: bloodstream stage of Trypanosoma brucei brucei; test: Viability assay for T. brucei brucei; type: cell-based; conditions: 24 h
[2] = tested on: redox biosensor hGrx1-roGFP2 in bloodstream T. b. brucei; test: Redox reporter assay for T. brucei brucei; type: cell-based, Trypanosoma brucei brucei; conditions: compound at its EC50 for 1 h; p < 0.001 compared to DMSO-treated parasites
Summary of the method: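 Exponential-phase bloodstream parasites expressing the redox biosensor were exposed for 1 h to the test compound, with 1% v/v DMSO as vehicle and untreated cells as minimum. Diamide at 500 μM for 20 min gave maximum oxidation. Samples were then incubated for 20 min with 1 mM DTT. Flow cytometry gave % biosensor oxidation relative to these maximum and minimum conditions.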

[3] = Trypanosoma brucei, bloodstream parasites, 24 h incubation, compounds tested at 5 μM

EC50 ([1]; bloodstream T. b. brucei, concentration-response curves): 0.43 ± 0.07 µM
Compound: N=C(N)c1ccc(N=NNc2ccc(C(=N)N)cc2)cc1 [Ber, Berenil, reference compound]

Compound: OC[C@H]1O[C@@H]([Se]Cc2ccc3ccccc3n2)[C@H](O)[C@@H](O)[C@@H]1O [compound 11, Quinolin-2-ylmethyl 1-seleno-β-D-glucopyranoside]
EC50 ([1]; Trypanosoma brucei): ~5 µM | viability at 5 µM ([1]; Trypanosoma brucei): 57.5 ± 3.8%

Compound: CC(=O)OC[C@H]1O[C@@H]([Se]Cc2ccc3ccccc3n2)[C@H](OC(C)=O)[C@@H](OC(C)=O)[C@@H]1OC(C)=O [compound 12, Quinolin-2-ylmethyl 2,3,4,6-tetra-O-acetyl-1-seleno-β-D-glucopyranoside]
significant oxidation of the redox biosensor (in words) [2]: Except for the quinolino Se-glycoside 12

Compound: COc1ccc2c(C[Se][C@@H]3O[C@H](CO)[C@@H](O)[C@H](O)[C@H]3O)cc(=O)oc2c1 [compound 13, 7-Methoxycoumarin-4-ylmethyl 1-seleno-β-D-glucopyranoside]
viability at 5 µM [1, 3]: 57.3 ± 0.4%

Compound: COc1ccc2c(C[Se][C@@H]3O[C@H](CO)[C@H](O)[C@H](O)[C@H]3O)cc(=O)oc2c1 [compound 14, 7-Methoxycoumarin-4-ylmethyl 1-seleno-β-D-galactopyranoside]
viability at 5 µM [1, 3]: ≤ 50%
